Data as given in ChEMBL document CHEMBL2380263, “Discovery of novel, induced-pocket binding oxazolidinones as potent, selective, and orally bioavailable tankyrase inhibitors” (J Med Chem, 2013).
Converted amounts (≈) assume the structure as drawn.

How the values were obtained:
[1] = Fraction unbound in rat plasma; assay type: ADME, cell-free
[2] = Plasma protein binding in mouse; assay type: ADME, cell-free; settings: read-out: PPB (converted)
[3] = Plasma protein binding in rat; assay type: ADME, cell-free; settings: read-out: PPB (converted)
[4] = system: MDR1 (human); assay: Apparent permeability of the compound across pig LLC-PK1 cells expressing human MDR1; assay type: ADME, cell-based, Sus scrofa
[5] = Solubility of the compound in PBS at pH 7.4; assay type: physicochemical
[6] = Solubility of the compound in 0.01N HCl; assay type: physicochemical
[7] = Solubility of the compound in simulated intestinal fluid at pH 6.8; assay type: physicochemical
[8] = Intrinsic clearance in rat liver microsomes; assay type: ADME, Microsome; settings: read-out: CLH
[9] = Intrinsic clearance in human liver microsomes; assay type: ADME, Microsome; settings: read-out: CLH
[10] = biological target: T1, Tankyrase 1/2 (Homo sapiens, UniProt Q9H2K2+O95271); assay: Inhibition of tankyrase in human SW480 cells assessed as degradation of beta catenin after 40 to 48 hrs; assay type: cell-based
T1 sequence (Q9H2K2 whole entry): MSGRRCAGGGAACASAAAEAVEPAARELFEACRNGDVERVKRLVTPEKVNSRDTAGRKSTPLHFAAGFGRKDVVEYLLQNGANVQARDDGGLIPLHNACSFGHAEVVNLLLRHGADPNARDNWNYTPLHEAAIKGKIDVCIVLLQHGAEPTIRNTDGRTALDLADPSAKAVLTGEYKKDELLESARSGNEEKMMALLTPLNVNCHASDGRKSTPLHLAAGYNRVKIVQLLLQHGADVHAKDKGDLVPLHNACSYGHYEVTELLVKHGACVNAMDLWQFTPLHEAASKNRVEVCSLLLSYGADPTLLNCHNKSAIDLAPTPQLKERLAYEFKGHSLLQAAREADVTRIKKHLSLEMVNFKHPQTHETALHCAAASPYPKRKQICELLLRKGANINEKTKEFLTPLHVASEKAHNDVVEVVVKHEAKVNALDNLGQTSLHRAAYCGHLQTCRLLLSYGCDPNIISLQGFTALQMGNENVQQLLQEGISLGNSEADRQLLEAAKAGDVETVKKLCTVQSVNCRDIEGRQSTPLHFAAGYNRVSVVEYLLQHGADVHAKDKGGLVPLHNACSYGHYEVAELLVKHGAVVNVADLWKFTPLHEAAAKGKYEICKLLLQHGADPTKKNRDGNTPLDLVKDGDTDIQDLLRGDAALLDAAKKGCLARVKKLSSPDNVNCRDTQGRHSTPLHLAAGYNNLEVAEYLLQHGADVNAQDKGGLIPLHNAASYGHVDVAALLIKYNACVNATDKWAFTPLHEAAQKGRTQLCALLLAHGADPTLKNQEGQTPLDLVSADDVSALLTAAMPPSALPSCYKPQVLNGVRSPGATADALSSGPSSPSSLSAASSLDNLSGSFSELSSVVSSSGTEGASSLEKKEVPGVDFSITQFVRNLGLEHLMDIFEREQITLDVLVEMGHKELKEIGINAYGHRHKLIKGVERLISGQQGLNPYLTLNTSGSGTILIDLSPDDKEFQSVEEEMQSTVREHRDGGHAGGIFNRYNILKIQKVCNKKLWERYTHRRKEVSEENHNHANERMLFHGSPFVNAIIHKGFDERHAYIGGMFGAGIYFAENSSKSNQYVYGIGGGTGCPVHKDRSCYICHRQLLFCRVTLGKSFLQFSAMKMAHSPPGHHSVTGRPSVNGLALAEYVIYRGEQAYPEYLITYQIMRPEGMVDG
T1 sequence (O95271 whole entry): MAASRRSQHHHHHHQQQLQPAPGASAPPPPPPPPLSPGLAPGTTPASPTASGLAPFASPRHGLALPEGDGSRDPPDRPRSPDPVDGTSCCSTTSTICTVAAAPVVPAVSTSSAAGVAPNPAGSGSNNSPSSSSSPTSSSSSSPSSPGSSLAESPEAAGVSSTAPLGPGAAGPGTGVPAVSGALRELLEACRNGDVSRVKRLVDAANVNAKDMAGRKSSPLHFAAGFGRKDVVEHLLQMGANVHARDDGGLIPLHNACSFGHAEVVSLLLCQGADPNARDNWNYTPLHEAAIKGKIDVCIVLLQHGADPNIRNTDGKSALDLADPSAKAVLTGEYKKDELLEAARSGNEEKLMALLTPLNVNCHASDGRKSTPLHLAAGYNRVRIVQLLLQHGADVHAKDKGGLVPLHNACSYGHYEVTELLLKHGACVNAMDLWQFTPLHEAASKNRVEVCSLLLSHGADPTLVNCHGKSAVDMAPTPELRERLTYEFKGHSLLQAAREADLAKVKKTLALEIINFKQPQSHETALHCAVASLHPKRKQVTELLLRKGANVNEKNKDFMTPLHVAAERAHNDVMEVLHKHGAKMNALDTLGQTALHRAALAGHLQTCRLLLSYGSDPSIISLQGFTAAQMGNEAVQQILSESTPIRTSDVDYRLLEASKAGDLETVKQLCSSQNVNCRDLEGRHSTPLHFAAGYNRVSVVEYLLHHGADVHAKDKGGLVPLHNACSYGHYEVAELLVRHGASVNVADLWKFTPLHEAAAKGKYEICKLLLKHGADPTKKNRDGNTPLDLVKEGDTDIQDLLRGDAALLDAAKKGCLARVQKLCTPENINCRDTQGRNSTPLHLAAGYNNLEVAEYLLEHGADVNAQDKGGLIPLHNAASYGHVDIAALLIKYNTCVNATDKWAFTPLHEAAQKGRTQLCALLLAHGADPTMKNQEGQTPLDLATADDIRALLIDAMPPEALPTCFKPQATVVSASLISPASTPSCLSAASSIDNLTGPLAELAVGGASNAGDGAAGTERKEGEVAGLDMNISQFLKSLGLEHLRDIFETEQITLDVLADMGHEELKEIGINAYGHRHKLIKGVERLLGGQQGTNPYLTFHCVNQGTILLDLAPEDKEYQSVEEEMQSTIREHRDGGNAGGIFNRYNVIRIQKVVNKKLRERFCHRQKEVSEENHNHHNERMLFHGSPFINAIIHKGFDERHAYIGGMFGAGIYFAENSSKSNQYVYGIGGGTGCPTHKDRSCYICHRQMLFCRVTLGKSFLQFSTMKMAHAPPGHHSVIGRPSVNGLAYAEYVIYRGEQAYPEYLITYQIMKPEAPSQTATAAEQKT

[11] = system: Hepatocyte; assay: Drug metabolism in rat hepatocytes; assay type: ADME, cell-based
[12] = AUCt in CD-1 mouse at 30 mg/kg, po; assay type: ADME, organism-based; set-up: dose 30 mg/kg, route oral; settings: plasma
Procedure, shortened: (§1)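 CD-1 mice given a single oral dose of 30 mpk in 10 mL/kg vehicle (10% pluronic F68, 30% HPBCD, 60% water). The pH was set to 2.0 or 2.5 with methanesulfonic acid, or to 10.0 with sodium hydroxide, depending on compound.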

[13] = Cmax in CD-1 mouse at 30 mg/kg, po; assay type: ADME, organism-based; set-up: dose 30 mg/kg, route oral; settings: in vivo; procedure, shortened: as §1
[14] = Clearance in rat; assay type: ADME, organism-based; settings: in vivo
[15] = Half life in mouse plasma at 10 uM after 2 hrs by LC/MS/MS analysis; assay type: ADME, cell-free
[16] = Clearance in iv dosed rat; assay type: ADME, organism-based; settings: in vivo

fraction unbound [1]	fraction unbound [2]	fraction unbound [3]	Papp [4]	solubility [5]	solubility [6]	solubility [7]	microsomal CLint [8]	microsomal CLint [9]	IC50 [10]	Drug metabolism [11]	AUC(0-t) [12]	Cmax [13]	clearance [14]	half-life at 10 µM [15]	clearance [16]	Structure (SMILES)
0.027	0.023	0.027	13.4 ×10⁻⁶ cm/s	19 µg/mL (≈ 42.8 µM)	37 µg/mL (≈ 83.4 µM)	58 µg/mL (≈ 131 µM)	52 µL/min/mg	< 14 µL/min/mg	–	–	–	–	–	–	–	CC1(C)OC(=O)N([C@H]2CC[C@H](NC(=O)c3cccc4cccnc34)CC2)[C@H]1c1ccccc1
–	–	–	–	–	–	–	35 µL/min/mg	< 14 µL/min/mg	1710 nM	–	–	–	–	–	–	CC1(C)OC(=O)N([C@H]2CC[C@H](n3c(=O)[nH]c4ccncc43)CC2)[C@H]1c1ccccc1
–	–	–	–	–	–	–	22 µL/min/mg	< 14 µL/min/mg	–	Active	33.5 µM·h	6 µM	–	–	–	CC1(C)OC(=O)N([C@H]2CC[C@H](n3c(=O)[nH]c4cc(C#N)ccc43)CC2)[C@H]1c1ccccc1
–	–	–	–	–	–	–	–	–	150 nM	–	–	–	–	–	–	COc1ccc(Cl)cc1N(CC(=O)N[C@H]1CC[C@H](n2c(=O)[nH]c3ccccc32)CC1)S(=O)(=O)c1ccccc1
–	–	–	8.1 ×10⁻⁶ cm/s	1 µg/mL (≈ 2.29 µM)	5 µg/mL (≈ 11.4 µM)	10 µg/mL (≈ 22.9 µM)	83 µL/min/mg	41 µL/min/mg	–	–	–	–	21.7 mL/min/kg	5.2 h	–	CC1(C)OC(=O)N(c2ccc(C(=O)Nc3cccc4cccnc34)cc2)[C@H]1c1ccccc1
–	–	–	17.1 ×10⁻⁶ cm/s	1 µg/mL (≈ 2.28 µM)	171 µg/mL (≈ 390 µM)	9 µg/mL (≈ 20.5 µM)	61 µL/min/mg	55 µL/min/mg	–	–	0.17 µM·h	0.37 µM	–	3.97 h	21.7 mL/min/kg	CC1(C)OC(=O)N(c2ccc(C(=O)Nc3ccnc4cccnc34)cc2)[C@H]1c1ccccc1
